The values below come from ChEMBL document CHEMBL3826890, “Synthesis and properties of peptide nucleic acid labeled at the N-terminus with HiLyte Fluor 488 fluorescent dye” (Bioorg Med Chem, 2016).

A short description of series [1]: Drug uptake in cytoplasm of HEK293 cells at 1 uM after 24 hrs using HF488-labeled compound by lysotracker deep red/DAPI based fluorescence assay. In kind it is ADME, cell-based. The following applies: human, hek293, 24 h. Summed up:
(§1)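 Cells treated with 1 µM HF488-labeled PNA in Opti-MEM at 37 °C, 10% CO2, for 24 h. Acidic organelles then stained with LysoTracker Deep Red and nuclei with DAPI. Intracellular localization assessed by fluorescence microscopy.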

Series [2] can be described thus: Drug uptake in cytoplasm of human MDA-MB-231 cells at 1 uM after 24 hrs using HF488-labeled compound by lysotracker deep red/DAPI based fluorescence assay. In kind it is ADME, cell-based. The following applies: mda-mb-231, 24 h. The method in brief:
as §1

Series [3] in a line: Drug uptake in cytoplasm of human Caco2 cells at 1 uM after 24 hrs using HF488-labeled compound by lysotracker deep red/DAPI based fluorescence assay. In kind it is ADME, cell-based. The following applies: caco-2, 24 h. Summed up:
as §1

The nature of series [4]: Drug uptake in cytoplasm of human U87MG cells at 1 uM after 24 hrs using HF488-labeled compound by lysotracker deep red/DAPI based fluorescence assay. In kind it is ADME, cell-based. The following applies: u-87mg atcc. Summed up: as §1
Series [5] relates to HEK293. In words: Fluorescence intensity in buffer at 1 uM at pH 5 to 8 at 25 degC after 12 hrs using 5'-HF488-labeled compound by fluorescence spectroscopy. The following applies: pH 5, 12 h.
In series [6] the test system is HEK293. Description: Fluorescence intensity in buffer at 1 uM at pH <7 at 25 degC after 12 hrs using FAM-labeled compound by fluorescence spectroscopy.
The subject of series [7] is HEK293. In words: Fluorescence intensity in buffer at 1 uM at pH 5 to 8 at 25 degC after 12 hrs using 6'-HF488-labeled compound by fluorescence spectroscopy. The following applies: pH 5, 12 h.
Series [8] deals with HEK293. In words: Drug uptake in HEK293 cells at 1 uM after 12 hrs using FAM-labeled compound by flow cytometric method. The following applies: human, hek293, 12 h. In kind it is ADME, cell-based. The method in brief: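 HEK293 cells incubated 12 h at 37 °C with 1 µM labeled PNA in Opti-MEM. Cells harvested, resuspended in DPBS and analysed by flow cytometry.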
Background: A flow cytometer gives signals particle by particle.

Series [9] concerns HEK293. Description: Drug degradation in HEK293 cells assessed as photobleaching rate at 1 uM after 4 scans using FAM-labeled compound by DAPI staining-based laser scanning microscopic method. In kind it is ADME, cell-based. The following applies: human, hek293, 1 µM. Summed up: (§2)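 Live HEK293 cells incubated 12 h at 37 °C with 1 µM labeled PNA in Opti-MEM, then nuclei stained with DAPI. Laser scanning confocal images (63× objective) taken at 32-s intervals over 30 min, scan average 8. Photostability given as MFI of each scan divided by MFI of the first scan, as a percentage. Mean of three experiments.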

Series [10] deals with HEK293. Description: Drug degradation in HEK293 cells assessed as photobleaching rate at 1 uM after 12 scans using FAM-labeled compound by DAPI staining-based laser scanning microscopic method. In kind it is ADME, cell-based. The following applies: human, hek293, 1 µM. The method in brief:
as §2

Series [11] in a line: Binding affinity to dsRNA (unknown origin) after 350 to 600 secs by isothermal titration calorimetry assay.

As to `Cc1cn(CC(=O)N(CCNC(=O)CN(CCNC(=O)CN(CCNC(=O)CN(CCNC(=O)[C@@H](N)CCCCN)C(=O)Cc2ccc(N)nc2)C(=O)Cn2cc(C)c(=O)[nH]c2=O)C(=O)Cc2ccc(N)nc2)CC(=O)NCCN(CC(=O)NCCN(CC(=O)NCCN(CC(=O)NCCN(CC(=O)NCCN(CC(=O)N[C@@H](CCCCN)C(=O)N[C@@H](CCCCN)C(=O)N[C@@H](CCCCN)C(N)=O)C(=O)Cc2ccc(N)nc2)C(=O)Cc2ccc(N)nc2)C(=O)Cn2cc(C)c(=O)[nH]c2=O)C(=O)Cn2cc(C)c(=O)[nH]c2=O)C(=O)Cc2ccc(N)nc2)c(=O)[nH]c1=O`, the Drug uptake entry in series [1], in series [2], in [3] and in series [4] was “Active” each time.
In the case of `Cc1cn(CC(=O)N(CCNC(=O)CN(CCNC(=O)CN(CCNC(=O)CN(CCNC(=O)[C@H](CCCCN)NC(=O)COCCOCCNC(=O)COCCOCCN)C(=O)Cn2ccc(N)nc2=O)C(=O)Cn2cc(C)c(=O)[nH]c2=O)C(=O)Cn2ccc(N)nc2=O)CC(=O)NCCN(CC(=O)NCCN(CC(=O)NCCN(CC(=O)NCCN(CC(=O)NCCN(CC(=O)N[C@@H](CCCCN)C(=O)N[C@@H](CCCCN)C(=O)N[C@@H](CCCCN)C(N)=O)C(=O)Cn2ccc(N)nc2=O)C(=O)Cn2ccc(N)nc2=O)C(=O)Cn2cc(C)c(=O)[nH]c2=O)C(=O)Cn2cc(C)c(=O)[nH]c2=O)C(=O)Cn2ccc(N)nc2=O)c(=O)[nH]c1=O`, the results for the Fluorescence intensity result with HEK293 [5], with HEK293 [6] and in the series with HEK293 [7] were “Active”, “Not Active” and “Active”, respectively.
Turning to `Cc1cn(CC(=O)N(CCNC(=O)CN(CCNC(=O)CN(CCNC(=O)CN(CCNC(=O)[C@H](CCCCN)NC(=O)COCCOCCNC(=O)COCCOCCNC(=O)[C@@H](N)CCCCN)C(=O)Cc2ccc(N)nc2)C(=O)Cn2cc(C)c(=O)[nH]c2=O)C(=O)Cc2ccc(N)nc2)CC(=O)NCCN(CC(=O)NCCN(CC(=O)NCCN(CC(=O)NCCN(CC(=O)NCCN(CC(=O)N[C@@H](CCCCN)C(=O)N[C@@H](CCCCN)C(=O)N[C@@H](CCCCN)C(N)=O)C(=O)Cc2ccc(N)nc2)C(=O)Cc2ccc(N)nc2)C(=O)Cn2cc(C)c(=O)[nH]c2=O)C(=O)Cn2cc(C)c(=O)[nH]c2=O)C(=O)Cc2ccc(N)nc2)c(=O)[nH]c1=O`, the Drug uptake entry in the series with HEK293 [8] is on record as “Active”. In addition, the Drug degradation in the series with HEK293 [9] is recorded as 20%; with HEK293 [10], 50%.
Regarding `Cc1cn(CC(=O)N(CCNC(=O)CN(CCNC(=O)CN(CCNC(=O)CN(CCNC(=O)[C@@H](N)CCCCN)C(=O)Cc2ccc(N)nc2)C(=O)Cn2cc(C)c(=O)[nH]c2=O)C(=O)Cc2ccc(N)nc2)CC(=O)NCCN(CC(=O)NCCN(CC(=O)NCCN(CC(=O)NCCN(CC(=O)NCCN(CC(=O)N[C@H](CCCCN)C(=O)N[C@@H](CCCCN)C(=O)N[C@H](CCCCN)C(N)=O)C(=O)Cc2ccc(N)nc2)C(=O)Cc2ccc(N)nc2)C(=O)Cn2cc(C)c(=O)[nH]c2=O)C(=O)Cn2cc(C)c(=O)[nH]c2=O)C(=O)Cc2ccc(N)nc2)c(=O)[nH]c1=O`, the Kd (usually the constant that tells how readily two partners part at equilibrium) in [11] turned out to be 7.35 nM.
